Assay results as given in ChEMBL document CHEMBL1131190, “Synthesis of 7-benzylamino-6-chloro-2-piperazino-4-pyrrolidinopteridine and novel derivatives free of positional isomers. Potent inhibitors of cAMP-specific phosphodiesterase and of malignant tumor cell growth” (J Med Chem, 1998).
pIC50: −log10 of the molar value. Values belong to the molecule of their own block, whether it stands above or below them.

Columns and labels:
Phosphodiesterase 4 = Phosphodiesterase 4 (Homo sapiens, UniProt P27815+Q08499+Q07343+Q08493); assay: Inhibition of cAMP hydrolysis by inhibiting phosphodiesterases (PDE4), isolated from tumor tissue of human large cell lung tumor xenograft LXFL-529, grown in nude mice.; format: protein assay
[1] = Growth inhibition of LXFL529L cells by sulforhodamine B assay, incubation time 3 days and IC50 was calculated survival of treated cells over control cells X 100[T/C%]; format: functional; conditions: Homo sapiens, LXFL 529L, 72 h
Procedure, shortened: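 LXFL529L cells grown in RPMI 1640 with extra glutamine (300 mg/L), 1% penicillin/streptomycin and 10% newborn calf serum at 37 °C, 5% CO₂, mycoplasma-free. Seeded, grown 24 h, then exposed continuously to drug for 3 d. Sulforhodamine B read-out expressed as % T/C of controls. IC50 from mean ± SEM of two separate assays, each in quadruplicate.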

Structure (SMILES): c1ccc(CNc2cnc3c(N4CCCC4)nc(N4CCNCC4)nc3n2)cc1
IC50 (Phosphodiesterase 4): 0.36 µM
pIC50 [1]: 5.14

Structure (SMILES): Clc1nc2c(N3CCCC3)nc(N3CCNCC3)nc2nc1N1CCCC1
IC50 (Phosphodiesterase 4): 0.059 µM
pIC50 [1]: 5.51

Structure (SMILES): OCCNc1nc(N2CCCC2)c2nc(Cl)c(NCc3ccccc3)nc2n1
IC50 (Phosphodiesterase 4): 2.8 µM
pIC50 [1]: 4.82

Structure (SMILES): CN(C)c1nc2nc(N3CCNCC3)nc(N3CCCC3)c2nc1Cl
IC50 (Phosphodiesterase 4): 0.046 µM
pIC50 [1]: 5.24

Structure (SMILES): CN(C)c1nc2c(N3CCCC3)nc(Cl)nc2nc1NCc1ccccc1
IC50 (Phosphodiesterase 4): 0.65 µM
pIC50 [1]: < 4.70

Structure (SMILES): CN(C)c1nc2nc(N3CCNCC3)nc(N(C)C)c2nc1Cl
IC50 (Phosphodiesterase 4): 1.2 µM
pIC50 [1]: < 4.70

Structure (SMILES): CN(C)c1nc(N2CCNCC2)nc2nc(NCc3ccccc3)c(Cl)nc12
IC50 (Phosphodiesterase 4): 0.3 µM
pIC50 [1]: 5.23

Second part, led by results:

IC50 (Phosphodiesterase 4): 1.8 µM
Structure (SMILES): CN(C)c1nc(N2CCCC2)c2nc(Cl)c(NCc3ccccc3)nc2n1
pIC50 [1]: 4.93

IC50 (Phosphodiesterase 4): 3.1 µM
Structure (SMILES): CN1CCN(c2nc(N3CCCC3)c3nc(Cl)c(NCc4ccccc4)nc3n2)CC1
pIC50 [1]: 5.19

IC50 (Phosphodiesterase 4): 2.5 µM
Structure (SMILES): Clc1nc2c(N3CCCC3)nc(N3CCOCC3)nc2nc1NCc1ccccc1
pIC50 [1]: < 4.70

IC50 (Phosphodiesterase 4): 4.2 µM
Structure (SMILES): O=C1CN(c2nc(N3CCCC3)c3nc(Cl)c(NCc4ccccc4)nc3n2)CCN1
pIC50 [1]: 5.02

IC50 (Phosphodiesterase 4): 5.9 µM
Structure (SMILES): CC(=O)N1CCN(c2nc(N3CCCC3)c3nc(Cl)c(NCc4ccccc4)nc3n2)CC1
pIC50 [1]: 4.89

IC50 (Phosphodiesterase 4): 0.083 µM
Structure (SMILES): Clc1nc2c(NCc3ccccc3)nc(N3CCNCC3)nc2nc1N1CCCC1
pIC50 [1]: 5.40

IC50 (Phosphodiesterase 4): 3.7 µM
Structure (SMILES): NCCNc1nc(N2CCCC2)c2nc(Cl)c(NCc3ccccc3)nc2n1
pIC50 [1]: 5.49

IC50 (Phosphodiesterase 4): 0.016 µM
Structure (SMILES): Clc1nc2c(N3CCCC3)nc(N3CCNCC3)nc2nc1NCc1ccccc1
pIC50 [1]: 5.64
